Experimental data pooled from the literature.
Compare with care: the assays were run in different laboratories.
Target: cGMP-dependent protein kinase 2 (PRKG2, Homo sapiens, UniProt Q13237)
Sequence (Q13237 1-762, as in one of the studies): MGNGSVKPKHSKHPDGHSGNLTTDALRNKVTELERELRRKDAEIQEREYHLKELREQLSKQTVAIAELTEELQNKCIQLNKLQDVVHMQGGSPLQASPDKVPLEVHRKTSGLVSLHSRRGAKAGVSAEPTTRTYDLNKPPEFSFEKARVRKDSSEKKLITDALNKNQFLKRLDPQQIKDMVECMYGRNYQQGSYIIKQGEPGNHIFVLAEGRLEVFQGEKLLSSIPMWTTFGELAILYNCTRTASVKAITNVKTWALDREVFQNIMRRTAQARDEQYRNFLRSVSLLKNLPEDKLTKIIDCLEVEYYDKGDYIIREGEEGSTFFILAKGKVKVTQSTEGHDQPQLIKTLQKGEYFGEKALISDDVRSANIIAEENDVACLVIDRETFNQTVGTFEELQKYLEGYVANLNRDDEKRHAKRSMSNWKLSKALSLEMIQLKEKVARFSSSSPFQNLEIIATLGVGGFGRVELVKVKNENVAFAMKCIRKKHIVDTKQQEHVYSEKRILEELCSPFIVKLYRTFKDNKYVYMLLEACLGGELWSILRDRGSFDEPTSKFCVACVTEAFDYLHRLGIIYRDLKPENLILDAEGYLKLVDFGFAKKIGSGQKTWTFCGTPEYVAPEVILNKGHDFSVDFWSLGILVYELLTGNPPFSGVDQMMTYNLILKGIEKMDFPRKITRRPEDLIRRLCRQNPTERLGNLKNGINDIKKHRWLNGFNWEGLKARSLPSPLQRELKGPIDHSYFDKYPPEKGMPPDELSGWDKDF

Compound | effect on | action | method | tested at | measurement | result
Cc1ccc(C(=O)NCc2ccsc2)cc1C#Cc1cn(C(C)C)c2ncnc(N)c12 | enzyme activity | inhibitor |  | 1 µM | activity vs control | 112%
O=C(NCCCC1CCCCC1)c1ccc(CNC(=O)c2cnn(-c3ccccc3)c2C(F)(F)F)cc1 | cell-free assay |  | competition with immobilised ligand | 0.1 µM | remaining binding | 89%
Cc1ccc(C(=O)Nc2ccc(CN3CCN(C)CC3)c(C(F)(F)F)c2)cc1C#Cc1cnc2cccnn12 | enzyme activity | inhibitor |  | 23.5 nM | remaining activity | 82%
CN(C)c1ncnc(-c2ccc3nc(Nc4cc(CN5CCN(C(=O)CC(F)(F)F)CC5)ccn4)[nH]c3c2)c1Cl | cell-free assay |  | competition with immobilised ligand | 1 µM | remaining binding | 40%
COc1cc2ncnc(Nc3ccc(Oc4ccccc4)cc3C)c2cc1OC | enzyme activity | inhibitor |  | 1 µM | inhibition | 3%
CC1=C(C#N)[C@@H](c2ccc3[nH]nc(C)c3c2)C(C#N)=C(c2ccc(Cl)cc2)N1 | cell-free assay |  | competition with immobilised ligand | 1 µM | remaining binding | 100%
Nc1ncnc2occ(-c3ccc(NC(=O)Nc4cc(C(F)(F)F)ccc4F)cc3)c12 | cell-free assay | inhibitor |  | 20 µM | remaining signal | 76%
CCCS(=O)(=O)Nc1ccc(F)c(C(=O)c2c[nH]c3ncc(-c4ccc(Cl)cc4)cc23)c1F | enzyme activity | inhibitor |  | 1 µM | inhibition | < 10%
Cn1cnc(Br)c1C1=CN(c2ncnc3[nH]cnc23)CCS1 | enzyme activity | inhibitor | radiometric | 2 µM | inhibition | 91.7%
O=C(Nc1cccnn1)N1CCC(=Cc2cccc(Oc3ccc(C(F)(F)F)cn3)c2)CC1 | cell-free assay |  | competition with immobilised ligand | 1 µM | remaining binding | 100%
CN(C)C1CCN(CC#Cc2nn(C3CCCC3)c3nc(NCc4ccccc4)ncc23)C1 (stereo not shown) | enzyme activity | inhibitor | FRET | 10 µM | inhibition | 5%
O=C1NC(=O)c2cc(Nc3ccc(F)cc3)c(Nc3ccc(F)cc3)cc21 | cell-free assay |  |  | 0.5 µM | remaining signal | 83.3%
CC(C)(C)c1nc2c(s1)c1nc(N)ncc1c1ccc(NS(=O)(=O)c3c(F)cccc3F)c(F)c12 | enzyme activity | inhibitor | radiometric | 1 µM | remaining activity | 102%
C#Cc1cccc(Nc2ncnc3cc(OCCOC)c(OCCOC)cc23)c1 | cell-free assay |  |  | 0.5 µM | remaining signal | 107%
O=C(Nc1cnn(-c2csc(C(=O)NC3COC3)c2)c1)Nc1ccccc1Cl | enzyme activity | inhibitor |  | 5 µM | remaining activity | 101%
CSc1cccnc1N1CCN(Cc2nc3ccccc3[nH]2)CC1 | cell-free assay |  | competition with immobilised ligand | 1 µM | remaining binding | 94%
N#CCCc1ccc2c(c1)-c1[nH]c3ccc([N+](=O)[O-])cc3c1CC(=O)N2 | cell-free assay |  |  | 0.5 µM | remaining signal | 93.9%
CN([C@@H]1CCc2c(CC(=O)O)c3ccccc3n2C1)S(=O)(=O)c1ccc(F)cc1 | cell-free assay |  | competition with immobilised ligand | 1 µM | remaining binding | 100%
CC(C)(O)[C@H]1CC[C@H](Nc2ccc3ncc(-c4cccc(C(F)(F)F)c4)n3n2)CC1 | enzyme activity | inhibitor |  | 1 µM | remaining activity | 93.7%
